Active and inactive are the calls of the source. The calls are words filed in the database; no cut-off is given here.
Columns and labels:
[1] = Antiproliferative activity against CD-1 mouse uterine epithelial cell at 1 mg/kg, ip for 7 days by immunohistochemistry method; type: functional; details: time 7 day
How it was run: (§1)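 Ovariectomized CD-1 mice, 5 per group, dosed IP daily for 7 days: 10% DMSO vehicle, progesterone 1 mg/kg, baicalein 25 mg/kg, P4 1 mg/kg + baicalein 25 mg/kg, or P4 1 mg/kg + RU486 10 mg/kg. One uterine horn formalin-fixed, paraffin-embedded, cut at 5 μm. IHC: citrate antigen retrieval at 100 °C, primary antibody overnight at 4 °C, ABC/DAB, hematoxylin counterstain. For PCNA, the percentage of proliferating luminal epithelial cells was counted.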

Mus musculus [2] = assay: Inhibition of ZBTB16 expression in CD-1 mouse uterus at 1 mg/kg, ip for 7 days by Immunohistochemical staining method; type: functional, organism-based; details: time 7.0 day; how it was run: as §1
Mus musculus [3] = assay: Effect on PR protein level in CD-1 mouse uterus at 1 mg/kg, ip for 7 days by immunohistochemical; type: functional, organism-based; details: time 7.0 day; how it was run: as §1
Mus musculus [4] = assay: Effect on GR expression in CD-1 mouse uterine stromal at 1 mg/kg, ip for 7 days by immunohistochemical staining analysis; type: functional, organism-based; details: Stroma, time 7.0 day; how it was run: as §1
[5] = Toxicity in CD-1 mouse assessed as effect on body weight at 25 mg/kg, ip for 7 days (Rvb= 30g); type: organism-based; details: in vivo, 168 h, time 7 day
[6] = Toxicity in CD-1 mouse assessed as effect on uterus weight at 25 mg/kg,ip for 7 days (Rvb= 0.033g); type: organism-based; details: in vivo, 168 h, time 7 day
[7] = Toxicity in CD-1 mouse assessed as effect on MG weight at 25 mg/kg, ip for 7 days (Rvb= 0.22g); type: organism-based; details: in vivo, 168 h, time 7 day
[8] = Toxicity in CD-1 mouse assessed as effect on liver weight at 25 mg/kg, ip for 7 days (Rvb= 1.3 g); type: organism-based; details: in vivo, 168 h, time 7 day
[9] = Toxicity in CD-1 mouse assessed as effect on glucose level at 25 mg/kg, ip for 7 days (Rvb=231.6 mg/dL); type: organism-based; details: in vivo, 168 h, time 7 day
[10] = Antiproliferative activity against CD-1 mouse uterine epithelial cell at 25 mg/kg, ip for 7 days by immunohistochemistry method; type: functional; details: time 7 day
How it was run: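 Ovariectomized CD-1 mice (n=5/group) received ip 10% DMSO vehicle, 1 mg/kg P4, 25 mg/kg compound, or P4 plus compound daily for 7 days. Formalin-fixed, paraffin 5 μm uterine sections underwent citrate antigen retrieval (100 °C, 30 min), then PCNA IHC (1:200, overnight 4 °C), ABC/DAB and hematoxylin counterstain. Read-out was the percentage of PCNA-positive luminal epithelial cells.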

Mus musculus [11] = assay: Upregulation of P4 induced HAND2 expression in CD-1 mouse uterus at 25 mg/kg, ip for 7 days by immunohistochemical staining method; type: functional, organism-based; details: time 7.0 day, in the assay text read “Downregulation” for “Upregulation”
How it was run: (§2)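 Ovariectomized CD-1 mice (n=5/group) were dosed ip for 7 days with 10% DMSO, 1 mg/kg P4, 25 mg/kg compound, 1 mg/kg P4 plus 25 mg/kg compound, or 1 mg/kg P4 plus 10 mg/kg RU486. Uterine sections (5 μm) were processed with citrate retrieval and overnight 4 °C primary antibodies: GR 1:100; PR, HAND2 and ZBTB16 1:200. Staining used biotinylated secondary, ABC and DAB, and was assessed qualitatively.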

Mus musculus [12] = assay: Inhibition of PR induced ZBTB16 expression in CD-1 mouse uterus at 25 mg/kg,ip for 7 days by Immunohistochemical staining method; type: functional, organism-based; details: time 7.0 day; how it was run: as §2
Mus musculus [13] = assay: Inhibition of ZBTB16 expression in CD-1 mouse uterus at 25 mg/kg, ip for 7 days by Immunohistochemical staining method; type: functional, organism-based; details: time 7.0 day; how it was run: as §2
Mus musculus [14] = assay: Effect on P4 induced PR protein level in CD-1 mouse uterus at 25 mg/kg, ip for 7 days by immunohistochemical staining method; type: functional, organism-based; details: time 7.0 day; how it was run: as §2
Mus musculus [15] = assay: Effect on PR protein level in CD-1 mouse uterus at 25 mg/kg, ip for 7 days by immunohistochemical staining method; type: functional, organism-based; details: time 7.0 day; how it was run: as §2
Mus musculus [16] = assay: Effect on P4 induced GR expression in CD-1 mouse uterine stroma at 25 mg/kg, ip for 7 days by immunohistochemical analysis; type: functional, organism-based; details: time 7.0 day; how it was run: as §2
Mus musculus [17] = assay: Effect on P4 induced GR expression in CD-1 mouse uterine luminal epithelium at 25 mg/kg, ip for 7 days by immunohistochemical analysis; type: functional, organism-based; details: Uterine lumen, time 7.0 day; how it was run: as §2
Mus musculus [18] = assay: Effect on GR expression in CD-1 mouse uterine stroma at 25 mg/kg, ip for 7 days by immunohistochemical analysis; type: functional, organism-based; details: time 7.0 day; how it was run: as §2
Mus musculus [19] = assay: Effect on GR expression in CD-1 mouse uterine luminal epithelium at 25 mg/kg, ip for 7 days by immunohistochemical analysis; type: functional, organism-based; details: Uterine lumen, time 7.0 day; how it was run: as §2
Progesterone receptor = target: T1, Progesterone receptor (Homo sapiens, UniProt P06401); assay: Competitive inhibition of progesterone receptor (unknown origin) by fluorescence polarization based competition assay
T1 sequence (P06401 whole entry): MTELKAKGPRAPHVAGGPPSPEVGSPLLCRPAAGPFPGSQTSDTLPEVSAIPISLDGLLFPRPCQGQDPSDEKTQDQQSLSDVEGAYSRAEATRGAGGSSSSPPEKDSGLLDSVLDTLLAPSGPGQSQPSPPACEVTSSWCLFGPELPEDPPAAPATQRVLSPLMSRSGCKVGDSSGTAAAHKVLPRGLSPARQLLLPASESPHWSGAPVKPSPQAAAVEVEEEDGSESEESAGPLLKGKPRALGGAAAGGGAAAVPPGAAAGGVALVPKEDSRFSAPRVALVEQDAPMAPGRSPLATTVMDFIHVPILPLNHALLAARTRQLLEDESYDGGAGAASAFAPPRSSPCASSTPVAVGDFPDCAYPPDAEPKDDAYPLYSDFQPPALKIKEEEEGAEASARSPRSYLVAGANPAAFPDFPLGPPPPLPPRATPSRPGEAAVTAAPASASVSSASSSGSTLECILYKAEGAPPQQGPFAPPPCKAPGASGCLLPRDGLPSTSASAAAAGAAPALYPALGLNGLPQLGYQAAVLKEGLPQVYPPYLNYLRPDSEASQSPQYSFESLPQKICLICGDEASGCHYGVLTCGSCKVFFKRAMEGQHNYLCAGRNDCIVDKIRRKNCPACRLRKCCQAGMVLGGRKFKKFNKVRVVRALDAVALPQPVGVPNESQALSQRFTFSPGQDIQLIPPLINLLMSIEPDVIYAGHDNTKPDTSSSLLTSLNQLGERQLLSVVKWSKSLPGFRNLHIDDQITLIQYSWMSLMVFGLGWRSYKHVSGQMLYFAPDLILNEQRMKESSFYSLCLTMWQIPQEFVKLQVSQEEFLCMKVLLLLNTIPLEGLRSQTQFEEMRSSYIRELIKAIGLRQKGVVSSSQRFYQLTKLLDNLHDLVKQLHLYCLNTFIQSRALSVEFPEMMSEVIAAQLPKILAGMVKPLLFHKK

Glucocorticoid receptor = target: T2, Glucocorticoid receptor (Homo sapiens, UniProt P04150); assay: Competitive inhibition of glucocorticoid receptor (unknown origin) by fluorescence polarization based competition assay
T2 sequence (P04150 whole entry): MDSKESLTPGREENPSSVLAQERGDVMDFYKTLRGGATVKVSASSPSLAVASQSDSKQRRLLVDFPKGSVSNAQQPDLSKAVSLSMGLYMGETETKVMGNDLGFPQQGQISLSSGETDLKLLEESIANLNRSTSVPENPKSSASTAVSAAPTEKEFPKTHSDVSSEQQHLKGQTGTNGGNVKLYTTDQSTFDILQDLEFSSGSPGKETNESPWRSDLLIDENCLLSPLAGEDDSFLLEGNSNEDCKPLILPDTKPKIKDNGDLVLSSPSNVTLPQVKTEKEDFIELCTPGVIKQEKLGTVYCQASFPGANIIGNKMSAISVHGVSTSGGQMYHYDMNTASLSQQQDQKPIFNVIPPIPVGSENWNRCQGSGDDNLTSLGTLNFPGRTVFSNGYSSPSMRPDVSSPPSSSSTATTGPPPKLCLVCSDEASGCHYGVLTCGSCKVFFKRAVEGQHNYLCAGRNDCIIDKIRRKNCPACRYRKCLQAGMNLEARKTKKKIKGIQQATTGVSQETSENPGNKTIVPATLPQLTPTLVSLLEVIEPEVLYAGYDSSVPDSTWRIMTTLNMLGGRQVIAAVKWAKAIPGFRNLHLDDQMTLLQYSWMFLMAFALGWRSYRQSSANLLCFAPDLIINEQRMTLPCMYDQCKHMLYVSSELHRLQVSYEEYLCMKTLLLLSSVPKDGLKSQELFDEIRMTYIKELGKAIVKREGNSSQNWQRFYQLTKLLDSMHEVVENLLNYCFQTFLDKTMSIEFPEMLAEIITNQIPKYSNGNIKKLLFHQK

[20] = Toxicity in P4 induced CD-1 mouse assessed as effect on body weight at 25 mg/kg, ip for 7 days (Rvb= 30g); type: organism-based; details: in vivo, 168 h, time 7 day
[21] = Toxicity in P4 induced CD-1 mouse assessed as effect on uterus weight at 25 mg/kg,ip for 7 days (Rvb= 0.033g); type: organism-based; details: in vivo, 168 h, time 7 day
[22] = Toxicity in P4 induced CD-1 mouse assessed as effect on MG weight at 25 mg/kg, ip for 7 days (Rvb= 0.22g); type: organism-based; details: in vivo, 168 h, time 7 day
[23] = Toxicity in P4 induced CD-1 mouse assessed as effect on liver weight at 25 mg/kg, ip for 7 days (Rvb= 1.3 g); type: organism-based; details: in vivo, 168 h, time 7 day
[24] = Toxicity in P4 induced CD-1 mouse assessed as effect on glucose level at 25 mg/kg, ip for 7 days (Rvb=231.6 mg/dL); type: organism-based; details: in vivo, 168 h, time 7 day
Mus musculus [25] = assay: Upregulation of HAND2 expression in CD-1 mouse uterus at 25 mg/kg, ip for 7 days by immunohistochemical staining method; details: time 7.0 day
Mus musculus [26] = assay: Upregulation of P4 induced HAND2 expression in CD-1 mouse uterus at 10 mg/kg, ip for 7 days by immunohistochemical staining method; type: functional, organism-based; details: time 7.0 day
Mus musculus [27] = assay: Effect on P4 induced PR protein level in CD-1 mouse uterus at 10 mg/kg, ip for 7 days by immunohistochemical staining method; type: functional, organism-based; details: time 7.0 day
Mus musculus [28] = assay: Effect on P4 induced GR expression in CD-1 mouse uterine stroma at 10 mg/kg, ip for 7 days by immunohistochemical analysis; type: functional, organism-based; details: time 7.0 day; how it was run: as §2
Mus musculus [29] = assay: Effect on P4 induced GR expression in CD-1 mouse uterine luminal epithelium at 10 mg/kg, ip for 7 days by immunohistochemical analysis; type: functional, organism-based; details: Uterine lumen, time 7.0 day; how it was run: as §2
[30] = Toxicity in P4 induced CD-1 mouse assessed as effect on body weight at 10 mg/kg, ip for 7 days (Rvb= 30g); type: organism-based; details: in vivo, 168 h, time 7 day
[31] = Toxicity in P4 induced CD-1 mouse assessed as effect on uterus weight at 10 mg/kg,ip for 7 days (Rvb= 0.033g); type: organism-based; details: in vivo, 168 h, time 7 day
[32] = Toxicity in P4 induced CD-1 mouse assessed as effect on MG weight at 10 mg/kg, ip for 7 days (Rvb= 0.22g); type: organism-based; details: in vivo, 168 h, time 7 day
[33] = Toxicity in P4 induced CD-1 mouse assessed as effect on liver weight at 10 mg/kg, ip for 7 days (Rvb= 1.3 g); type: organism-based; details: in vivo, 168 h, time 7 day
[34] = Toxicity in P4 induced CD-1 mouse assessed as effect on glucose level at 10 mg/kg, ip for 7 days (Rvb=231.6 mg/dL); type: organism-based; details: in vivo, 168 h, time 7 day

Structure (SMILES): CC(=O)[C@H]1CC[C@H]2[C@@H]3CCC4=CC(=O)CC[C@]4(C)[C@H]3CC[C@]12C [PROGESTERONE]
- Activity [1]: 7%
- inhibition (Mus musculus [2]): inactive
- Activity (Mus musculus [3]): inactive
- Activity (Mus musculus [4]): Active
- Activity [5]: 30 g
- Activity [6]: 0.021 g
- Activity [7]: 0.24 g
- Activity [8]: 1.4 g
- Activity [9]: 209.4 mg/dL

Structure (SMILES): O=c1cc(-c2ccccc2)oc2cc(O)c(O)c(O)c12 [BAICALEIN]
- Activity [10]: 47%
- Activity (Mus musculus [11]): Active
- inhibition (Mus musculus [12]): Active
- inhibition (Mus musculus [13]): inactive
- Activity (Mus musculus [14]): inactive
- Activity (Mus musculus [15]): inactive
- Activity (Mus musculus [16]): Active
- Activity (Mus musculus [17]): Active
- Activity (Mus musculus [18]): inactive
- Activity (Mus musculus [19]): inactive
- Activity [5]: 30 g
- Activity [6]: 0.026 g
- Activity [7]: 0.26 g
- Activity [8]: 1.4 g
- Activity [9]: 196.2 mg/dL
- IC50 (Progesterone receptor): 15 µM
- IC50 (Glucocorticoid receptor): 19 µM
- Activity [20]: 30 g
- Activity [21]: 0.024 g
- Activity [22]: 0.23 g
- Activity [23]: 1.2 g
- Activity [24]: 179.8 mg/dL
- Activity (Mus musculus [25]): inactive

Structure (SMILES): CC#C[C@]1(O)CC[C@H]2[C@@H]3CCC4=CC(=O)CCC4=C3[C@@H](c3ccc(N(C)C)cc3)C[C@@]21C [MIFEPRISTONE]
- Activity (Mus musculus [26]): inactive
- Activity (Mus musculus [27]): inactive
- Activity (Mus musculus [28]): Active
- Activity (Mus musculus [29]): Active
- Activity [30]: 29 g
- Activity [31]: 0.021 g
- Activity [32]: 0.17 g
- Activity [33]: 1.2 g
- Activity [34]: 198.2 mg/dL
